Test results taken from ChEMBL document CHEMBL2331331 (J Med Chem, 2013).
Calls of active or inactive are those of the source. The calls are words filed in the database; no cut-off is given here.

Tests used:
MCF7 = experiment: Cytotoxicity against human MCF7 cells assessed as growth inhibition after 72 hrs by MTT assay; conditions: MCF7, 72 h
MV4-11 [1] = experiment: Induction of apoptosis in human MV4-11 cells assessed as late apoptotic cells at 0.001 uM after 24 hrs by annexin V-FITC/propidium iodide staining-based FACS flow cytometric analysis (reference value: 4.28%); assay type: functional
[2] = molecular target: Serine/threonine-protein kinase PAK 1 (Homo sapiens, UniProt Q13153); experiment: Inhibition of PAK1 (unknown origin)
MV4-11 [3] = experiment: Antitumor activity against FLT3-ITD-positive human MV4-11 cells xenografted in NOD-SCID mouse assessed as tumor growth inhibition at 10 mg/kg/day, po after 3 days by Ki67 staining-based light microscopic analysis relative to vehicle-treated control; assay type: functional, organism-based
Outline: (§1)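 Mice (NOD-SCID) bearing sc MV4-11 tumors given 10 mg/kg/d by oral gavage. Tumors removed after 2–4 days and formalin-fixed. Sections immunostained for Ki67 (proliferation) or p-STAT5, or TUNEL-stained (apoptosis). Imaged by light microscopy and compared with vehicle group.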

[4] = molecular target: Cyclin-dependent kinase 2 (Homo sapiens, UniProt P24941); experiment: Inhibition of CDK2 (unknown origin)
U-266 = experiment: Cytotoxicity against human U266 cells assessed as growth inhibition after 72 hrs by MTT assay; conditions: U-266, 72 h
MV4-11 [5] = experiment: Antitumor activity against FLT3-ITD-positive human MV4-11 cells xenografted in NOD-SCID mouse assessed as tumor growth inhibition at 3 mg/kg/day, po administered 18 days measured every 3 days for 18 days; assay type: functional, organism-based
Outline: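 NOD-SCID mice (5–6 weeks) implanted sc with 1 × 10⁸/mL MV4-11 cells (100 μL) in serum-free medium. Grouped at 300–500 mm³, six per group, then dosed orally once daily for 18 days. Vehicle was 12.5% castor oil, 12.5% ethanol, 75% water. Tumor volume = long × short²/2, measured every 3 d.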

SMMC-7721 = experiment: Cytotoxicity against human SMMC7721 cells assessed as growth inhibition after 72 hrs by MTT assay; conditions: SMMC-7721, 72 h
Myotonin-protein kinase = Myotonin-protein kinase (Homo sapiens, UniProt Q09013); experiment: Inhibition of DMPK (unknown origin)
[6] = molecular target: Receptor-type tyrosine-protein kinase FLT3 (Homo sapiens, UniProt P36888, ITD); experiment: Binding affinity to FLT3-ITD mutant (unknown origin)
Receptor-type tyrosine-protein kinase FLT3, sequence (P36888 whole entry, looked up, stated change not applied): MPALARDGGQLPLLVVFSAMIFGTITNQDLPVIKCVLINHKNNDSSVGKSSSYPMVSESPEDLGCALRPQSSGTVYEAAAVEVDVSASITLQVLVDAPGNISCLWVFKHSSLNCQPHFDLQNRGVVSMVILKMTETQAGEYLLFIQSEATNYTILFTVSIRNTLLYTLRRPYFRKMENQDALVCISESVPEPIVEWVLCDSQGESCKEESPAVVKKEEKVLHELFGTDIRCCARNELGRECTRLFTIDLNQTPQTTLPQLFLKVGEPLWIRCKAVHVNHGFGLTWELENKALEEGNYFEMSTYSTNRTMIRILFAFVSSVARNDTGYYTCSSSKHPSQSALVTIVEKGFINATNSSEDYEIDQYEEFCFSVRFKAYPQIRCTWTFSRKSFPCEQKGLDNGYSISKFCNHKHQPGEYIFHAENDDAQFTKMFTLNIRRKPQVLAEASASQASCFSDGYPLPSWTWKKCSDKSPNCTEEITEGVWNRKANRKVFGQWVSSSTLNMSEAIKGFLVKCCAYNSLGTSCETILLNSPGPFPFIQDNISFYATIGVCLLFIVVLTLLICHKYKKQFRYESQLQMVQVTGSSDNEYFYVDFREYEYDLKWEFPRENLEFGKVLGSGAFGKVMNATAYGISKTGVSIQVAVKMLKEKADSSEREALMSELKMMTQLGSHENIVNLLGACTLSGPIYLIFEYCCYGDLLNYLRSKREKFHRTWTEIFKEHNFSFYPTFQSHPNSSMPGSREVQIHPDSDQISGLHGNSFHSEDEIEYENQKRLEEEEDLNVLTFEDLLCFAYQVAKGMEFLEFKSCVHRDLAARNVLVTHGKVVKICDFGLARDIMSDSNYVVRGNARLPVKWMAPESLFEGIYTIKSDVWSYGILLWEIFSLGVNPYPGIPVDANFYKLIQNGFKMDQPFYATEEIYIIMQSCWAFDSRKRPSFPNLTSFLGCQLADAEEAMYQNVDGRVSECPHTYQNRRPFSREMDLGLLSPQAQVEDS

MDA-MB-468 = experiment: Cytotoxicity against human MDA-MB-468 cells assessed as growth inhibition after 72 hrs by MTT assay; conditions: MDA-MB-468, 72 h
[7] = Oral bioavailability in Sprague-Dawley rat at 10 mg/kg/day; assay type: ADME, organism-based; conditions: in vivo
Outline: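 Sprague-Dawley rats, five per group, were dosed orally at 10 mg/kg. Plasma was sampled through jugular vein cannulation. Drug levels were measured by liquid–liquid extraction followed by LC–MS.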

[8] = Cmax in Sprague-Dawley rat at 10 mg/kg/day, po measured within 7 hrs; assay type: ADME, organism-based; set-up: dose 10 mg/kg/day, route oral; conditions: in vivo
[9] = molecular target: Receptor tyrosine-protein kinase erbB-4 (Homo sapiens, UniProt Q15303); experiment: Inhibition of ERBB4 (unknown origin)
Receptor tyrosine-protein kinase erbB-4, sequence (Q15303 whole entry): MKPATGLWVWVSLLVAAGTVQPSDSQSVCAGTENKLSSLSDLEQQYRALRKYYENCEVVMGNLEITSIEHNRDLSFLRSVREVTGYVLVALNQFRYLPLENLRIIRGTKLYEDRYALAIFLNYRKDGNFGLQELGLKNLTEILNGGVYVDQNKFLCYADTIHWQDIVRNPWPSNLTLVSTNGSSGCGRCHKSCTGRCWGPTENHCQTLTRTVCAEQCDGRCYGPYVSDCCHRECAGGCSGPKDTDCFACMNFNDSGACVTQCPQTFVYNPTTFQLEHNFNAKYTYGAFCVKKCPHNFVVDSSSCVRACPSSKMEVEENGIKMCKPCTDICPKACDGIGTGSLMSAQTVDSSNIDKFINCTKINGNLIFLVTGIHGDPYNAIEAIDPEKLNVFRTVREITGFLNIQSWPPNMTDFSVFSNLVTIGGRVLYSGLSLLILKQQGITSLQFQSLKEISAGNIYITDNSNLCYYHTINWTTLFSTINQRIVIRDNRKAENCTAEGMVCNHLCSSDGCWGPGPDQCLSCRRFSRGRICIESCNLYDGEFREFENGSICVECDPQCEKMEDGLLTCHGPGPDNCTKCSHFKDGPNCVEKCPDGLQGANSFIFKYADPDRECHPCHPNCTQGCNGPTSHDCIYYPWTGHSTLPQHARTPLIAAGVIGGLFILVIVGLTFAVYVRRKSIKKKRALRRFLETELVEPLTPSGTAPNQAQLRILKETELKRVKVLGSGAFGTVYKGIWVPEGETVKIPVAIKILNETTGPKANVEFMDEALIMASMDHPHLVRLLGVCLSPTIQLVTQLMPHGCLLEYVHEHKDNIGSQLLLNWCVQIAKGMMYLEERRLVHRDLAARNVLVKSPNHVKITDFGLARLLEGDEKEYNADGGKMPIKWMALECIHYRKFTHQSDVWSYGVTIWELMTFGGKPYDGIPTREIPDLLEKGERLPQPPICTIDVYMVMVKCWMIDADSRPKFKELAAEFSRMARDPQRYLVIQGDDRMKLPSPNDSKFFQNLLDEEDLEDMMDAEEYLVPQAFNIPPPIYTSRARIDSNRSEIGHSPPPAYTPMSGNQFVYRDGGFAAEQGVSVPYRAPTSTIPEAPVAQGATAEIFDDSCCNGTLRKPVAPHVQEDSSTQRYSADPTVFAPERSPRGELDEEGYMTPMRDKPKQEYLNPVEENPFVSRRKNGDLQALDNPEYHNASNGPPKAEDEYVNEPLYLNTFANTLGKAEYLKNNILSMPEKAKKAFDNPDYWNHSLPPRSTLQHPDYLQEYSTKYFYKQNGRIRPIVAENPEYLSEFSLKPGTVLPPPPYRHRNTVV

[10] = molecular target: Vascular endothelial growth factor receptor 2 (Danio rerio, UniProt Q5GIT4); experiment: (§2) Inhibition of VEGFR2 in transgenic zebrafish embryo assessed as inhibition of intersegmental vessels formation measured 33 hrs post fertilization by fluorescence microscopic analysis
Vascular endothelial growth factor receptor 2, sequence (Q5GIT4 whole entry): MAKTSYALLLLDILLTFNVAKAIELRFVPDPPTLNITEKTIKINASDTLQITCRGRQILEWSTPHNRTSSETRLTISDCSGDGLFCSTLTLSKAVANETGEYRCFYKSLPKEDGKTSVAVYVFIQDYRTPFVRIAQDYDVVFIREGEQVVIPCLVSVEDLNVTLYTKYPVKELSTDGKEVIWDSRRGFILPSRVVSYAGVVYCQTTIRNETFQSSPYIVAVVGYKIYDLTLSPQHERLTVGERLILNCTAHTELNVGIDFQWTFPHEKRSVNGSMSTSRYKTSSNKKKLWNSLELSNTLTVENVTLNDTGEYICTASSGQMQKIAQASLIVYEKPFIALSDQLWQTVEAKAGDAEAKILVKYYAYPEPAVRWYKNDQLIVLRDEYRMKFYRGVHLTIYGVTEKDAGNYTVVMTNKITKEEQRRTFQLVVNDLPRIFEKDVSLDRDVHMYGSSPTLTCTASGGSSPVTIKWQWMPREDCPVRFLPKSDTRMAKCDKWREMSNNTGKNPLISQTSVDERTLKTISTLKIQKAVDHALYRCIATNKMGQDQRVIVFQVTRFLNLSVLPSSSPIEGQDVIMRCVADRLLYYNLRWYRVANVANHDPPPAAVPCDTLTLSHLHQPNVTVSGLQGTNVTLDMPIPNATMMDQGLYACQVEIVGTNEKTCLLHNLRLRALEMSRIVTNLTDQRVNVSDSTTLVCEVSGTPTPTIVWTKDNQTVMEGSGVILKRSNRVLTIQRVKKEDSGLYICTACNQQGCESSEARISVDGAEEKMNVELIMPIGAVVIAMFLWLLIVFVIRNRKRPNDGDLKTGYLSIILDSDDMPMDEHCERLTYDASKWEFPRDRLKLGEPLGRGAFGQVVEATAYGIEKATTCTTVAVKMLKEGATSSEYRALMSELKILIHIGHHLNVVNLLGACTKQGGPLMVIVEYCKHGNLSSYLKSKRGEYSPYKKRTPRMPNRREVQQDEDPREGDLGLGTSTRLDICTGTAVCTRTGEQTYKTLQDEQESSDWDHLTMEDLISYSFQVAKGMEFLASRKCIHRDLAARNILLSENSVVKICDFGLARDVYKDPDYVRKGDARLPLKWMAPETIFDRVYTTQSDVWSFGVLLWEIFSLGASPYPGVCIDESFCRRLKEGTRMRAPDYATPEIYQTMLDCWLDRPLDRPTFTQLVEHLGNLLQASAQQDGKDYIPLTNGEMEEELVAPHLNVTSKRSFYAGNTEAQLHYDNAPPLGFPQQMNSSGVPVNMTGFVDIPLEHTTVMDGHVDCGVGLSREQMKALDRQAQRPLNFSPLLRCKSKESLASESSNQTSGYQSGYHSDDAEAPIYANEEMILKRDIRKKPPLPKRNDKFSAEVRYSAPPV
Outline: (§3)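 FLK-1:EGFP transgenic zebrafish embryos, 10 per well, exposed at 28.5 °C from 15 to 31 hpf to compound in fish water at 1.25, 2.5 or 5 μM (diluted from a 10 mmol/L DMSO stock); 0.3% DMSO as vehicle control. Embryos were imaged at 33 hpf, and ISVs above the yolk extension were scored for length. n = 11, mean ± SD, ANOVA.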

[11] = molecular target: Vascular endothelial growth factor receptor 2 (Danio rerio) (UniProt Q5GIT4); experiment: as §2; outline: as §3
Vascular endothelial growth factor receptor 2 (Danio rerio), sequence (Q5GIT4 whole entry): as above

[12] = molecular target: Insulin-like growth factor 1 receptor (Homo sapiens, UniProt P08069); experiment: Inhibition of IGF1R (unknown origin)
MV4-11 [13] = experiment: Induction of apoptosis in FLT3-ITD-positive human MV4-11 cells xenografted in NOD-SCID mouse assessed as increase in apoptotic cells at 10 mg/kg/day, po by TUNEL assay; assay type: functional, organism-based; conditions: TDE = time-dependent effect; outline: as §1
[14] = AUC (0 to 24 hrs) in Sprague-Dawley rat at 10 mg/kg/day, po; assay type: ADME, organism-based; set-up: dose 10 mg/kg/day, time < 24 hr, route oral; conditions: plasma
[15] = molecular target: Serine/threonine-protein kinase PLK1 (Homo sapiens, UniProt P53350); experiment: Inhibition of PLK1 (unknown origin)
Bel-7402 = experiment: Cytotoxicity against human Bel7402 cells assessed as growth inhibition after 72 hrs by MTT assay; conditions: Bel-7402, 72 h
[16] = molecular target: Vascular endothelial growth factor receptor 2 (Danio rerio) (UniProt Q5GIT4); experiment: Inhibition of VEGFR2 in transgenic zebrafish embryo assessed as inhibition of intersegmental vessels formation at 5 uM measured 33 hrs post fertilization by fluorescence microscopic analysis; outline: as §3
K562 = experiment: Cytotoxicity against human K562 cells assessed as growth inhibition after 72 hrs by MTT assay; conditions: K562, 72 h
[17] = molecular target: Serine/threonine-protein kinase PAK 2 (Homo sapiens, UniProt Q13177); experiment: Inhibition of PAK2 (unknown origin)
[18] = molecular target: Serine/threonine-protein kinase/endoribonuclease IRE1 (Homo sapiens, UniProt O75460); experiment: Inhibition of ERN1 (unknown origin)
Serine/threonine-protein kinase/endoribonuclease IRE1, sequence (O75460 whole entry): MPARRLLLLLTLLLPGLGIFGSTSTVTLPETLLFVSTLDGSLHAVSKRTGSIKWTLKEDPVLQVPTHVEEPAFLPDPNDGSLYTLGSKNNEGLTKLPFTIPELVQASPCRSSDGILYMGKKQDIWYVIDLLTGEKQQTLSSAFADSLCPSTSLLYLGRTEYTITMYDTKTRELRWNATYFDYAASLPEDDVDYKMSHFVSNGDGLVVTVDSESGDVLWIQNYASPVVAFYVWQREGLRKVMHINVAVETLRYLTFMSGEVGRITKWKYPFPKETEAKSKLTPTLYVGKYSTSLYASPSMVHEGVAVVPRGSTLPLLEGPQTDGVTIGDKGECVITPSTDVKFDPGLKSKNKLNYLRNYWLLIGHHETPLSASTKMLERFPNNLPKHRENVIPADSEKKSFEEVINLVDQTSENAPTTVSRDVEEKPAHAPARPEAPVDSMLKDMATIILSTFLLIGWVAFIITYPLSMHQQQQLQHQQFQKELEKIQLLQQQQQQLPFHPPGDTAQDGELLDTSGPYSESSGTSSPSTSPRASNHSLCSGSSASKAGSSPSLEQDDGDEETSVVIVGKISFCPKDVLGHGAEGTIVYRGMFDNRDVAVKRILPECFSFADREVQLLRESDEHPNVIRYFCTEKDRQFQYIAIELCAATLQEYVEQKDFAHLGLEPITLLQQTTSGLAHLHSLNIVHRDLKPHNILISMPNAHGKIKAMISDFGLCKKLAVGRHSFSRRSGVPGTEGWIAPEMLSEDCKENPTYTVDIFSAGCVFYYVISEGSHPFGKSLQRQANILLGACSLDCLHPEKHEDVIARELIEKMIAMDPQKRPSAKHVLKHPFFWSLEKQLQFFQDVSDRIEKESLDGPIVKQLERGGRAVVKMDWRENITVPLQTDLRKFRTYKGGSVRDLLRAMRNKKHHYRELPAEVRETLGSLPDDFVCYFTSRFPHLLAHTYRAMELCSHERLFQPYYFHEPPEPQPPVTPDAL

MV4-11 [19] = experiment: Induction of apoptosis in human MV4-11 cells assessed as late apoptotic cells at 0.1 uM after 24 hrs by annexin V-FITC/propidium iodide staining-based FACS flow cytometric analysis (reference value: 4.28%); assay type: functional

O=C(Nc1ccc(Oc2ncnc3[nH]ncc23)cc1)Nc1ccc(Cl)c(C(F)(F)F)c1
IC50 (MCF7): > 10 µM
Activity (MV4-11 [1]): 5.5%
IC50 [2]: > 10 µM
TGI (MV4-11 [3]): Active
IC50 [4]: > 10 µM
IC50 (U-266): > 10 µM
TGI (MV4-11 [5]): Active
IC50 (SMMC-7721): > 10 µM
IC50 (Myotonin-protein kinase): > 10 µM
Kd [6]: 0.0043 µM
IC50 (MDA-MB-468): 6.68 µM
bioavailability [7]: 66.7%
Cmax [8]: 15100 ng/mL
IC50 [9]: > 10 µM
IC50 [10]: 2.5 µM
inhibition [11]: Dose-dependent effect
IC50 [12]: > 10 µM
Activity (MV4-11 [13]): tde
AUC at 24 h [14]: 319 µg·h/mL
IC50 [15]: > 10 µM
IC50 (Bel-7402): > 10 µM
inhibition [16]: Active
IC50 (K562): > 10 µM
IC50 [17]: > 10 µM
IC50 [18]: > 10 µM
Activity (MV4-11 [19]): 25.8%
